Measurements: ChEMBL document CHEMBL1909628, “Discovery of 6-substituted indole-3-glyoxylamides as lead antiprion agents with enhanced cell line activity, improved microsomal stability and low toxicity” (Eur J Med Chem, 2011)

Columns and labels:
Danio rerio = species on record: Danio rerio; assay: (§1) Toxicity in zebrafish assessed as organism survival at 5 uM treated at 48 hrs post-fertilization measured after 3 days; format: organism-based; conditions: in vivo, 72 h, 5 µM
Method in brief: (§2)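 AB wild-type zebrafish embryos dechorionated with pronase at 48 hpf, 3 per well in methylene blue-free E3 medium. Dosed at 5 uM from 10 mM DMSO stocks (1% v/v DMSO). Kept at 28 °C for 72 h without food; survival scored at day 5 versus vehicle controls. Two experiments, each in triplicate.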

ScN2a = assay: Cytotoxicity against mouse ScN2a cells up to 32 uM; format: cell-based
Method in brief: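 ScN2a cells seeded separately in 96-well plates. Calcein cell viability assay run in parallel with the ELISA screen, up to 32 uM maximum.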

[1] = Cytotoxicity against mouse SMB.s15 cells at 20 uM after 5 days by MTT assay; format: cell-based; conditions: smb.s15, 120 h
Method in brief: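 SMB.s15 cells at 12,000 cells/well, exposed to compound for 5 days at 37 °C (DMSO stock diluted via HBSS into medium). Viability measured by MTT assay per the reagent's standard protocol.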

[2] = Antiprion activity against PrPsc infected in mouse SMB.s15 cells assessed as complete clearance of PrPSc after 5 days by dot blot analysis; format: cell-based; conditions: SMB.s15, 120 h
Method in brief: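 SMB.s15 cells (scrapie-infected, mesodermal origin) in Medium 199 with 10% newborn calf and 5% fetal calf serum, seeded at 12,000 cells/well, 24 h attachment. Compound added from DMSO stock via HBSS dilution, 5 days at 37 °C. Lysates dot-blotted, proteinase K digestion (1 h, 37 °C), guanidine thiocyanate, anti-PrP 6H4 mAb, ECL. Triplicate, PrPSc relative to DMSO-only control.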

[3] = Toxicity in zebrafish assessed as mortality rate at 5 uM measured after 72 hrs; format: organism-based, Danio rerio; conditions: in vivo, read-out: Activity; method in brief: as §2
[4] = Metabolic stability in mouse liver microsomes assessed as compound remaining after 30 mins by HPLC analysis; format: ADME, Microsome; conditions: read-out: Stability
Method in brief: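 Mouse liver microsomes (0.5 mg/mL stock) in 0.2 M potassium phosphate pH 7.0 with DL-isocitrate, MgCl2 and isocitrate dehydrogenase. Preincubated 5 min at 37 °C, then started with NADPH. Sampled at t=0 and after 30 min at 37 °C, quenched in ice-cold acetonitrile with internal standard. Analysed by C18 HPLC, UV at 267 nm, in triplicate.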

[5] = as §1; format: organism-based, Danio rerio; conditions: in vivo; method in brief: as §2

SMILES | Activity (Danio rerio) | Activity (ScN2a) | Activity [1] | EC50 [2] | mortality at 72 h, 5 µM [3] | remaining at 0.5 h [4] | survival at 72 h, 5 µM [5]
O=C(Nc1ccccc1)C(=O)c1c[nH]c2ccc(Cl)cc12 | Toxic | Non-toxic | Non-toxic | 1630 nM |  |  | 
Cc1ccc(NC(=O)C(=O)c2c[nH]c3cc(C(C)C)ccc23)cc1 |  | Non-toxic | Non-toxic | 610 nM | 20% | 82.6% | 
COc1ccc(NC(=O)C(=O)c2c[nH]c3cc([N+](=O)[O-])ccc23)cc1 | Toxic | Non-toxic | Non-toxic | 10.5 nM |  | 90% | 
Cc1ccc(NC(=O)C(=O)c2c[nH]c3cc([N+](=O)[O-])ccc23)cc1 |  | Non-toxic | Non-toxic | 35 nM | 20% | 84.8% | 100%
COc1ccc(NC(=O)C(=O)c2c[nH]c3cccc(C)c23)cc1 |  | Non-toxic | Non-toxic | 2360 nM |  |  | 100%
Cc1ccc(NC(=O)C(=O)c2c[nH]c3cccc(C)c23)cc1 |  | Non-toxic | Non-toxic | > 20000 nM | 20% |  | 100%
Cc1cccc2[nH]cc(C(=O)C(=O)Nc3ccc(N4CCOCC4)cc3)c12 | Toxic | Non-toxic | Non-toxic | 680 nM | 20% |  | 
COc1ccc(NC(=O)C(=O)c2c[nH]c3ccc(C)cc23)cc1 |  | Non-toxic | Non-toxic | 880 nM |  |  | 100%
Cc1ccc(NC(=O)C(=O)c2c[nH]c3ccc(C)cc23)cc1 | Toxic | Non-toxic | Non-toxic | 900 nM | 20% |  | 
Cc1ccc2[nH]cc(C(=O)C(=O)Nc3ccc(N4CCOCC4)cc3)c2c1 | Toxic | Non-toxic | Non-toxic | 83 nM | 20% |  | 
Cc1ccc2[nH]cc(C(=O)C(=O)Nc3ccccc3)c2c1 |  | Non-toxic | Non-toxic | 11500 nM |  |  | 100%
Cc1ccc(NC(=O)C(=O)c2c[nH]c3ccc(Cl)cc23)cc1 |  | Non-toxic | Non-toxic | 560 nM | 20% |  | 100%
O=C(Nc1ccc(N2CCOCC2)cc1)C(=O)c1c[nH]c2ccc(Cl)cc12 | Toxic | Non-toxic | Non-toxic | 69 nM | 20% |  | 
COc1ccc(NC(=O)C(=O)c2c[nH]c3cc(C)ccc23)cc1 |  | Non-toxic | Non-toxic | 12 nM |  | 89.1% | 100%
Cc1ccc(NC(=O)C(=O)c2c[nH]c3cc(C)ccc23)cc1 |  | Non-toxic | Non-toxic | 51 nM | 20% | 90.2% | 100%
Cc1ccc2c(C(=O)C(=O)Nc3ccccc3)c[nH]c2c1 |  | Non-toxic | Non-toxic | 44 nM |  |  | 100%
COc1ccc(NC(=O)C(=O)c2c[nH]c3cc(Cl)ccc23)cc1 | Toxic | Non-toxic | Non-toxic | 9.9 nM |  | 87.3% | 

SMILES | Activity (Danio rerio) | Activity (ScN2a) | Activity [1] | EC50 [2] | mortality at 72 h, 5 µM [3] | remaining at 0.5 h [4] | survival at 72 h, 5 µM [5]
Cc1ccc(NC(=O)C(=O)c2c[nH]c3cc(Cl)ccc23)cc1 |  | Non-toxic | Non-toxic | 100 nM | 20% | 85.6% | 100%
O=C(Nc1ccc(N2CCOCC2)cc1)C(=O)c1c[nH]c2cc(Cl)ccc12 |  | Non-toxic | Non-toxic | 7.3 nM | 20% |  | 
O=C(Nc1ccccc1)C(=O)c1c[nH]c2cc(Cl)ccc12 |  | Non-toxic | Non-toxic | 74 nM |  |  | 100%
COc1ccc(NC(=O)C(=O)c2c[nH]c3c(C)cccc23)cc1 |  | Non-toxic | Non-toxic | 150 nM |  |  | 100%
Cc1ccc(NC(=O)C(=O)c2c[nH]c3c(C)cccc23)cc1 | Toxic | Non-toxic | Non-toxic | 1400 nM | 20% |  | 
Cc1cccc2c(C(=O)C(=O)Nc3ccc(N4CCOCC4)cc3)c[nH]c12 |  | Non-toxic | Non-toxic | 16 nM | 20% |  | 100%
O=C(Nc1ccc(N2CCOCC2)cc1)C(=O)c1c[nH]c2c(Cl)cccc12 |  | Non-toxic | Non-toxic | 7.2 nM | 20% |  | 100%
O=C(Nc1ccc(-n2cccc2)cc1)C(=O)c1c[nH]c2cc(Cl)ccc12 | Toxic | Non-toxic | Non-toxic | 17 nM |  |  | 
Cn1cc(C(=O)C(=O)Nc2ccc(-n3cccc3)cc2)c2ccc(Cl)cc21 |  | Non-toxic | Non-toxic | 270 nM |  |  | 100%
COc1ccc(NC(=O)C(=O)c2cn(C)c3cc(Cl)ccc23)cc1 | Toxic | Non-toxic | Non-toxic | 1630 nM |  |  | 
Cn1cc(C(=O)C(=O)Nc2ccc(-n3cccc3)cc2)c2ccccc21 |  | Non-toxic | Non-toxic | 170 nM |  |  | 100%
O=C(Nc1ccc(-n2cccc2)cc1)C(=O)c1c[nH]c2cc(F)ccc12 |  | Non-toxic | Non-toxic | 7.7 nM |  |  | 100%
O=C(Nc1ccc(-n2cccn2)cc1)C(=O)c1c[nH]c2cc(F)ccc12 | Toxic | Non-toxic | Non-toxic | 1.2 nM |  |  | 
COc1ccc(NC(=O)C(=O)c2c[nH]c3cc(F)ccc23)cc1 |  | Non-toxic | Non-toxic | 13 nM |  | 74.6% | 100%
COc1ccc(NC(=O)C(=O)c2c[nH]c3cc(C(C)C)ccc23)cc1 |  | Non-toxic | Non-toxic | 330 nM |  | 86.2% | 100%
COc1ccc(NC(=O)C(=O)c2c[nH]c3ccc(Cl)cc23)cc1 | Toxic | Non-toxic | Non-toxic | 470 nM |  |  | 
COc1ccc(NC(=O)C(=O)c2cn(C)c3ccccc23)cc1 | Toxic | Non-toxic | Non-toxic | 68 nM |  |  | 
